{
  "source": "ChEMBL document CHEMBL1806443",
  "about": "“Novel imidazo[4,5-b]pyridine and triaza-benzo[c]fluorene derivatives: synthesis, antiproliferative activity and DNA binding studies” (Eur J Med Chem, 2011)",
  "key": {"MCF7": {"tested_on": "MCF7", "experiment": "Antiproliferative activity against human MCF7 cells after 72 hrs by MTT assay", "format": "functional, cell-based", "conditions": "Homo sapiens, MCF7, 72 h", "procedure,_shortened": "(§1)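 Monolayer cells in DMEM with 10% FBS, 2 mM L-glutamine, penicillin and streptomycin at 37 °C, 5% CO2. Seeded at 3000-6000 cells/well by doubling time on day 0. Five 10-fold dilutions (0.01–100 µM) were added and incubated 72 h. MTT read-out, converted to percentage growth. IC50 by linear regression between bracketing concentrations. Quadruplicate points, three independent experiments, ANOVA/Tukey p<0.05.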"}, "SW-620": {"tested_on": "SW-620", "experiment": "Antiproliferative activity against human SW620 cells after 72 hrs by MTT assay", "format": "functional, cell-based", "conditions": "Homo sapiens, SW-620, 72 h", "procedure,_shortened": "as §1"}, "SK-BR-3 [1]": {"tested_on": "SK-BR-3", "experiment": "Cell cycle arrest in human SKBR3 cells assessed as accumulation at subG1 phase at 10 uM after 48 hrs by propidium iodide staining based flow cytometeric analysis (reference value: 2.1 +/- 0.2%)", "format": "functional"}, "SK-BR-3 [2]": {"tested_on": "SK-BR-3", "experiment": "Cell cycle arrest in human SKBR3 cells assessed as accumulation at G1 phase at 5 uM after 24 hrs by propidium iodide staining based flow cytometeric analysis (reference value: 39.5 +/- 1.1%)", "format": "functional"}, "SK-BR-3 [3]": {"tested_on": "SK-BR-3", "experiment": "Cell cycle arrest in human SKBR3 cells assessed as accumulation at G2/M phase at 5 uM after 24 hrs by propidium iodide staining based flow cytometeric analysis (reference value: 20.6 +/- 2.1%)", "format": "functional"}, "SK-BR-3 [4]": {"tested_on": "SK-BR-3", "experiment": "Cell cycle arrest in human SKBR3 cells assessed as accumulation at G1 phase at 50 uM after 48 hrs by propidium iodide staining based flow cytometeric analysis (reference value: 24.7 +/- 1.9%)", "format": "functional"}, "SK-BR-3 [5]": {"tested_on": "SK-BR-3", "experiment": "Cell cycle arrest in human SKBR3 cells assessed as accumulation at subG1 phase at 10 uM after 24 hrs by propidium iodide staining based flow cytometeric analysis (reference value: 39 +/- 1.1%)", "format": "functional"}, "SK-BR-3 [6]": {"tested_on": "SK-BR-3", "experiment": "Cell cycle arrest in human SKBR3 cells assessed as accumulation at G2/M phase at 10 uM after 48 hrs by propidium iodide staining based flow cytometeric analysis (reference value: 34.7 +/- 3.3%)", "format": "functional"}, "SK-BR-3 [7]": {"tested_on": "SK-BR-3", "experiment": "Cell cycle arrest in human SKBR3 cells assessed as accumulation at S phase at 5 uM after 24 hrs by propidium iodide staining based flow cytometeric analysis (reference value: 39.9 +/- 1.5%)", "format": "functional"}, "SK-BR-3 [8]": {"tested_on": "SK-BR-3", "experiment": "Cell cycle arrest in human SKBR3 cells assessed as accumulation at G1 phase at 10 uM after 24 hrs by propidium iodide staining based flow cytometeric analysis (reference value: 39.5 +/- 1.1%)", "format": "functional"}, "MIA PaCa-2": {"tested_on": "MIA PaCa-2", "experiment": "Antiproliferative activity against human MIAPaCa2 cells after 72 hrs by MTT assay", "format": "functional, cell-based", "conditions": "Homo sapiens, MIA PaCa-2, 72 h", "procedure,_shortened": "as §1"}, "SK-BR-3 [9]": {"tested_on": "SK-BR-3", "experiment": "Cell cycle arrest in human SKBR3 cells assessed as accumulation at G1 phase at 10 uM after 48 hrs by propidium iodide staining based flow cytometeric analysis (reference value: 24.7 +/- 1.9%)", "format": "functional"}, "SK-BR-3 [10]": {"tested_on": "SK-BR-3", "experiment": "Cell cycle arrest in human SKBR3 cells assessed as accumulation at S phase at 50 uM after 24 hrs by propidium iodide staining based flow cytometeric analysis (reference value: 39.9 +/- 1.5%)", "format": "functional"}, "WI-38": {"tested_on": "WI-38", "experiment": "Antiproliferative activity against human WI38 cells after 72 hrs by MTT assay", "format": "cell-based", "conditions": "Homo sapiens, WI-38, 72 h", "procedure,_shortened": "as §1"}, "SK-BR-3 [11]": {"tested_on": "SK-BR-3", "experiment": "Cell cycle arrest in human SKBR3 cells assessed as accumulation at G2/M phase at 5 uM after 48 hrs by propidium iodide staining based flow cytometeric analysis (reference value: 34.7 +/- 3.3%)", "format": "functional"}, "SK-BR-3 [12]": {"tested_on": "SK-BR-3", "experiment": "Cell cycle arrest in human SKBR3 cells assessed as accumulation at S phase at 5 uM after 48 hrs by propidium iodide staining based flow cytometeric analysis (reference value: 40.6 +/- 4.9%)", "format": "functional"}, "SK-BR-3 [13]": {"tested_on": "SK-BR-3", "experiment": "Cell cycle arrest in human SKBR3 cells assessed as accumulation at G2/M phase at 50 uM after 24 hrs by propidium iodide staining based flow cytometeric analysis (reference value: 20.6 +/- 2.1%)", "format": "functional"}, "SK-BR-3 [14]": {"tested_on": "SK-BR-3", "experiment": "Cell cycle arrest in human SKBR3 cells assessed as accumulation at G2/M phase at 50 uM after 48 hrs by propidium iodide staining based flow cytometeric analysis (reference value: 34.7 +/- 3.3%)", "format": "functional"}, "SK-BR-3 [15]": {"tested_on": "SK-BR-3", "experiment": "Cell cycle arrest in human SKBR3 cells assessed as accumulation at G2/M phase at 10 uM after 24 hrs by propidium iodide staining based flow cytometeric analysis (reference value: 20.6 +/- 2.1%)", "format": "functional"}, "HeLa": {"tested_on": "HeLa", "experiment": "Antiproliferative activity against human HeLa cells after 72 hrs by MTT assay", "format": "functional, cell-based", "conditions": "Homo sapiens, HeLa, 72 h", "procedure,_shortened": "as §1"}, "SK-BR-3 [16]": {"tested_on": "SK-BR-3", "experiment": "Cell cycle arrest in human SKBR3 cells assessed as accumulation at S phase at 50 uM after 48 hrs by propidium iodide staining based flow cytometeric analysis (reference value: 40.6 +/- 4.9%)", "format": "functional"}, "SK-BR-3 [17]": {"tested_on": "SK-BR-3", "experiment": "Cell cycle arrest in human SKBR3 cells assessed as accumulation at S phase at 10 uM after 48 hrs by propidium iodide staining based flow cytometeric analysis (reference value: 40.6 +/- 4.9%)", "format": "functional"}, "HEp-2": {"tested_on": "HEp-2", "experiment": "Antiproliferative activity against human Hep2 cells after 72 hrs by MTT assay", "format": "functional, cell-based", "conditions": "Homo sapiens, HEp-2, 72 h", "procedure,_shortened": "as §1"}, "SK-BR-3 [18]": {"tested_on": "SK-BR-3", "experiment": "Cell cycle arrest in human SKBR3 cells assessed as accumulation at G1 phase at 5 uM after 48 hrs by propidium iodide staining based flow cytometeric analysis (reference value: 24.7 +/- 1.9%)", "format": "functional"}, "SK-BR-3 [19]": {"tested_on": "SK-BR-3", "experiment": "Cell cycle arrest in human SKBR3 cells assessed as accumulation at subG1 phase at 5 uM after 24 hrs by propidium iodide staining based flow cytometeric analysis (reference value: 39 +/- 1.1%)", "format": "functional"}, "SK-BR-3 [20]": {"tested_on": "SK-BR-3", "experiment": "Cell cycle arrest in human SKBR3 cells assessed as accumulation at G1 phase at 50 uM after 24 hrs by propidium iodide staining based flow cytometeric analysis (reference value: 39.5 +/- 1.1%)", "format": "functional"}, "SK-BR-3 [21]": {"tested_on": "SK-BR-3", "experiment": "Cell cycle arrest in human SKBR3 cells assessed as accumulation at subG1 phase at 5 uM after 48 hrs by propidium iodide staining based flow cytometeric analysis (reference value: 2.1 +/- 0.2%)", "format": "functional"}, "SK-BR-3 [22]": {"tested_on": "SK-BR-3", "experiment": "Cell cycle arrest in human SKBR3 cells assessed as accumulation at subG1 phase at 50 uM after 24 hrs by propidium iodide staining based flow cytometeric analysis (reference value: 39 +/- 1.1%)", "format": "functional"}, "SK-BR-3 [23]": {"tested_on": "SK-BR-3", "experiment": "Cell cycle arrest in human SKBR3 cells assessed as accumulation at subG1 phase at 50 uM after 48 hrs by propidium iodide staining based flow cytometeric analysis (reference value: 2.1 +/- 0.2%)", "format": "functional"}, "SK-BR-3 [24]": {"tested_on": "SK-BR-3", "experiment": "Cell cycle arrest in human SKBR3 cells assessed as accumulation at S phase at 10 uM after 24 hrs by propidium iodide staining based flow cytometeric analysis (reference value: 39.9 +/- 1.5%)", "format": "functional"}, "SK-BR-3 [25]": {"tested_on": "SK-BR-3", "experiment": "Antiproliferative activity against human SKBR3 cells after 72 hrs by MTT assay", "format": "functional, cell-based", "conditions": "Homo sapiens, SK-BR-3, 72 h", "procedure,_shortened": "as §1"}},
  "data": [
    {"compound": "Nc1ccc2c(ccc3nc4ncccc4n32)c1", "values": [
      {"measurement": "IC50", "setting": "MCF7", "result": 72.4, "unit": "µM"},
      {"measurement": "IC50", "setting": "SW-620", "result": 34.8, "unit": "µM"},
      {"measurement": "Activity", "setting": "SK-BR-3 [1]", "result": 5.5, "unit": "%"},
      {"measurement": "Activity", "setting": "SK-BR-3 [2]", "result": 47.1, "unit": "%"},
      {"measurement": "Activity", "setting": "SK-BR-3 [3]", "result": 17.7, "unit": "%"},
      {"measurement": "Activity", "setting": "SK-BR-3 [4]", "result": 19.9, "unit": "%"},
      {"measurement": "Activity", "setting": "SK-BR-3 [5]", "result": 45.8, "unit": "%"},
      {"measurement": "Activity", "setting": "SK-BR-3 [6]", "result": 14.8, "unit": "%"},
      {"measurement": "Activity", "setting": "SK-BR-3 [7]", "result": 35.1, "unit": "%"},
      {"measurement": "Activity", "setting": "SK-BR-3 [8]", "result": 39.4, "unit": "%"},
      {"measurement": "IC50", "setting": "MIA PaCa-2", "result": 48.2, "unit": "µM"},
      {"measurement": "Activity", "setting": "SK-BR-3 [9]", "result": 20.9, "unit": "%"},
      {"measurement": "Activity", "setting": "SK-BR-3 [10]", "result": 48.1, "unit": "%"},
      {"measurement": "IC50", "setting": "WI-38", "result": "> 100", "unit": "µM"},
      {"measurement": "Activity", "setting": "SK-BR-3 [11]", "result": 15.8, "unit": "%"},
      {"measurement": "Activity", "setting": "SK-BR-3 [12]", "result": 59.8, "unit": "%"},
      {"measurement": "Activity", "setting": "SK-BR-3 [13]", "result": 18.7, "unit": "%"},
      {"measurement": "Activity", "setting": "SK-BR-3 [14]", "result": 32.5, "unit": "%"},
      {"measurement": "Activity", "setting": "SK-BR-3 [15]", "result": 26.1, "unit": "%"},
      {"measurement": "IC50", "setting": "HeLa", "result": 43.4, "unit": "µM"},
      {"measurement": "Activity", "setting": "SK-BR-3 [16]", "result": 47.6, "unit": "%"},
      {"measurement": "Activity", "setting": "SK-BR-3 [17]", "result": 64.2, "unit": "%"},
      {"measurement": "IC50", "setting": "HEp-2", "result": 39.2, "unit": "µM"},
      {"measurement": "Activity", "setting": "SK-BR-3 [18]", "result": 24.4, "unit": "%"},
      {"measurement": "Activity", "setting": "SK-BR-3 [19]", "result": 35.7, "unit": "%"},
      {"measurement": "Activity", "setting": "SK-BR-3 [20]", "result": 33.2, "unit": "%"},
      {"measurement": "Activity", "setting": "SK-BR-3 [21]", "result": 1.9, "unit": "%"},
      {"measurement": "Activity", "setting": "SK-BR-3 [22]", "result": 50.2, "unit": "%"},
      {"measurement": "Activity", "setting": "SK-BR-3 [23]", "result": 3.1, "unit": "%"},
      {"measurement": "Activity", "setting": "SK-BR-3 [24]", "result": 34.5, "unit": "%"},
      {"measurement": "IC50", "setting": "SK-BR-3 [25]", "result": 2.94, "unit": "µM"}
    ]}
  ]
}
